Data: ChEMBL document CHEMBL3393003, “1,2,3,9b-Tetrahydro-5H-imidazo[2,1-a]isoindol-5-ones as a new class of respiratory syncytial virus (RSV) fusion inhibitors. Part 2: identification of BTA9881 as a preclinical candidate” (Bioorg Med Chem Lett, 2015)
≈ marks a conversion by molar mass, not a printed value.

Legend:
[1] = tested on: Respiratory syncytial virus; test: Resistance index, ratio of EC50 for VP-14637 resistant respiratory syncytial virus Long expressing F protein D489Y mutant to EC50 for wild type Respiratory syncytial virus Long
[2] = tested on: Respiratory syncytial virus; test: Resistance index, ratio of EC50 for drug resistant respiratory syncytial virus B1 expressing F protein L141F mutant to EC50 for wild type Respiratory syncytial virus B1; format: functional
[3] = tested on: Respiratory syncytial virus; test: Resistance index, ratio of EC50 for drug resistant respiratory syncytial virus Long expressing F protein Q494L mutant to EC50 for wild type Respiratory syncytial virus Long
[4] = tested on: Respiratory syncytial virus; test: Antiviral activity against respiratory syncytial virus A2 infected in human Hep2 cells assessed as reduction in virus-induced cytopathic effect after 5 days by MTT assay; format: functional, organism-based; conditions: A2, HEp-2, 120 h
Procedure, shortened: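 HEp2 cells (1.0 × 10⁴/well) infected at low moi (RSV A2 at moi 0.01) and added to serial compound dilutions; incubated 5 days at 37 °C, 5% CO₂. CPE read by MTT (1 mg/ml) metabolism after 2 h incubation.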

[5] = Cmax in Sprague-Dawley rat at 19 mg/kg, po; format: ADME, organism-based; design: dose 19 mg/kg, route oral; conditions: in vivo
Procedure, shortened: (§1)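 Male Sprague Dawley rats, n = 2, oral dose as suspension in hydroxypropylmethylcellulose, in carboxymethylcellulose, or in 0.5% HPMC/0.5% benzyl alcohol/0.4% Tween80. Cmax (µM), T1/2 and F (%) derived from plasma levels.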

[6] = Kinetic solubility in isotonic phosphate buffer at pH 6.5 by nephelometry; format: physicochemical; conditions: read-out: Kinetic_solubility
Procedure, shortened: (§2)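 Compound dissolved in DMSO and added to 0.01 M HCl (pH 2) or pH 6.5 isotonic phosphate buffer, 1% final DMSO. Solubility range determined by nephelometry.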

[7] = tested on: Respiratory syncytial virus; test: Antiviral activity against respiratory syncytial virus Long infected in human Hep2 cells assessed as reduction in virus-induced cytopathic effect after 5 days by MTT assay; format: functional, organism-based; conditions: HEp-2, 120 h
[8] = tested on: Respiratory syncytial virus; test: Antiviral activity against respiratory syncytial virus B1 infected in human Hep2 cells assessed as reduction in virus-induced cytopathic effect after 5 days by MTT assay; format: functional, organism-based; conditions: B1, HEp-2, 120 h
[9] = Lipophilicity, log D of the compound at pH 7.4 by chromatography; format: physicochemical; conditions: buffer
Procedure, shortened: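 Effective logD measured chromatographically on an LC-ABZ column, octanol-saturated mobile phase at pH 7.4.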

[10] = Elimination half life in Sprague-Dawley rat at 2 mg/kg, iv; format: ADME, organism-based; design: dose 2 mg/kg, route intravenous; conditions: in vivo, read-out: beta t1/2 (converted)
[11] = Kinetic solubility in 0.01M HCl buffer at pH 2.0 by nephelometry; format: physicochemical; conditions: read-out: Kinetic_solubility
Procedure, shortened: as §2

[12] = Elimination half life in Sprague-Dawley rat at 19 mg/kg, po; format: ADME, organism-based; design: dose 19 mg/kg, route oral; conditions: in vivo, read-out: beta t1/2 (converted)
Procedure, shortened: as §1

[13] = Plasma clearance in Sprague-Dawley rat at 2 mg/kg, iv; format: ADME, organism-based; design: dose 2 mg/kg, route intravenous
[14] = Apparent volume of distribution in Sprague-Dawley rat at 2 mg/kg, iv; format: ADME, organism-based; design: dose 2 mg/kg, route intravenous; conditions: in vivo, read-out: Vz
[15] = Oral bioavailability in Sprague-Dawley rat at 19 mg/kg; format: ADME, organism-based; conditions: in vivo
Procedure, shortened: as §1

[16] = tested on: Respiratory syncytial virus; test: Potency shift index, ratio of EC50 for respiratory syncytial virus A2 infected in human Hep2 in presence of 1.5 mg/mL Alpha-1-acid glycoprotein to EC50 for respiratory syncytial virus A2 infected in human Hep2 in absence of Alpha-1-acid glycoprotein; format: functional
[17] = Cytotoxicity against human Hep2 cells assessed as reduction in cell viability after 5 days by MTT assay; format: cell-based, HEp-2
Procedure, shortened: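 Uninfected HEp2 cells (1.0 × 10⁴/well) exposed to serial compound dilutions for 5 days at 37 °C, 5% CO₂. Viability read by MTT (1 mg/ml) metabolism after 2 h incubation.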

Plasma [18] = test: Drug metabolism in orally dosed Sprague-Dawley rat plasma assessed as formation of pyridine N-oxides level; format: ADME, organism-based; conditions: in vivo, po
Plasma [19] = test: Drug metabolism in iv dosed Sprague-Dawley rat plasma assessed as formation of pyridine N-oxides level; format: ADME, organism-based; conditions: in vivo
[20] = Drug metabolism in orally dosed Sprague-Dawley rat urine assessed as formation of pyridine N-oxides level; format: ADME, organism-based; conditions: in vivo, po
[21] = Drug metabolism in iv dosed Sprague-Dawley rat urine assessed as formation of pyridine N-oxides level; format: ADME, organism-based; conditions: in vivo

O=c1n(Cc2nc3ccccc3n2CCCCO)c2cnccc2n1C1CC1
Ratio EC50 [1]: >20000 | Ratio EC50 [2]: >345 | Ratio EC50 [3]: 10

O=C(c1ccc(F)cc1)N1CCN2C(=O)c3ccncc3[C@]12c1ccc(Cl)cc1
EC50 [4]: 110 nM

O=C(c1ccc(F)cc1)N1CCN2C(=O)c3cc[n+]([O-])cc3[C@]12c1ccc(Cl)cc1
EC50 [4]: 170 nM

O=C(c1ccoc1)N1CCN2C(=O)c3ccncc3[C@]12c1ccc(Cl)cc1
Cmax [5]: 770 nM | solubility kinetic [6]: > 100 µg/mL | EC50 [7]: 32 nM | EC50 [8]: 85 nM | chromatographic logD [9]: 2.5 | EC50 [4]: 10 nM | half-life [10]: 2.4 h | solubility kinetic [11]: 50 µg/mL (≈ 132 µM) | half-life [12]: 3.1 h | clearance [13]: 55 mL/min/kg | Vd [14]: 11 L/kg | bioavailability [15]: 35%

O=C(c1csc(-c2cccnc2)n1)N1CCN2C(=O)c3ccncc3[C@]12c1ccc(Cl)cc1
EC50 [4]: 13 nM

O=C(c1ccc(F)cc1)N1CCN2C(=O)c3ccncc3[C@@]12c1ccc(Cl)cc1
EC50 [4]: 14000 nM

O=C(c1ccc(F)cc1)N1CCN2C(=O)c3cc[n+]([O-])cc3[C@@]12c1ccc(Cl)cc1
EC50 [4]: 8600 nM

O=C(c1ccoc1)N1CCN2C(=O)c3ccncc3[C@@]12c1ccc(Cl)cc1
EC50 [4]: 670 nM

O=C(c1csc(-c2cccnc2)n1)N1CCN2C(=O)c3ccncc3[C@@]12c1ccc(Cl)cc1
EC50 [4]: 920 nM

O=C(c1cccnc1)N1CCN2C(=O)c3ccncc3[C@@]12c1ccc(Cl)cc1
EC50 [4]: > 1200 nM

O=C(c1ccc(F)nc1)N1CCN2C(=O)c3ccncc3[C@@]12c1ccc(Cl)cc1
EC50 [4]: 7800 nM

Cn1cc(C(=O)N2CCN3C(=O)c4ccncc4[C@@]32c2ccc(Cl)cc2)c(C(F)(F)F)n1
solubility kinetic [6]: 25 µg/mL (≈ 54.1 µM) | EC50 [7]: 6.4 nM | EC50 [8]: 100 nM | chromatographic logD [9]: 3 | EC50 [4]: 7.2 nM | solubility kinetic [11]: > 100 µg/mL

Cc1nnnn1N/C=C1\C=CC(=O)C(C(C2=C/C(=C/Nn3nnnc3C)C=CC2=O)c2ccc(O)cc2)=C1 (stereo unspecified)
Ratio EC50 [1]: >2174

Cc1ccc(CCCO)c(NCc2ccc3nc(NCCCN4CCOCC4)n(Cc4nc(C)ccc4O)c3c2)c1
Ratio EC50 [1]: >10000 | Ratio EC50 [2]: >3333 | Ratio EC50 [3]: 11.5

O=C(c1ccc(F)cc1)N1CCN2C(=O)c3ccncc3C12c1ccc(Cl)cc1 (racemic)
Ratio EC50 [16]: 7.2 | half-life [10]: > 24 h | clearance [13]: 2.7 mL/min/kg | Vd [14]: 6 L/kg

O=C(c1ccc(F)cc1)N1CCN2C(=O)c3cc[n+]([O-])cc3C12c1ccc(Cl)cc1 (racemic)
half-life [10]: 6.5 h | clearance [13]: 2.4 mL/min/kg | Vd [14]: 1.3 L/kg

O=C(Nc1ccc(F)cc1)N1CCN2C(=O)c3ccncc3C12c1ccc(Cl)cc1 (racemic)
CC50 at 120 h [17]: > 20000 nM | EC50 [4]: 1000 nM

O=C(NCc1ccc(F)cc1)N1CCN2C(=O)c3ccncc3C12c1ccc(Cl)cc1 (racemic)
CC50 at 120 h [17]: > 20000 nM | EC50 [4]: 930 nM

O=C(NCCc1ccc(F)cc1)N1CCN2C(=O)c3ccncc3C12c1ccc(Cl)cc1 (racemic)
CC50 at 120 h [17]: > 20000 nM | EC50 [4]: 620 nM

O=C(c1ccno1)N1CCN2C(=O)c3ccncc3C12c1ccc(Cl)cc1 (racemic)
CC50 at 120 h [17]: > 19000 nM | EC50 [4]: 370 nM

O=C(c1cc2ccccc2o1)N1CCN2C(=O)c3ccncc3C12c1ccc(Cl)cc1 (racemic)
CC50 at 120 h [17]: > 17000 nM | EC50 [4]: 6400 nM

O=C(c1ccoc1)N1CCN2C(=O)c3ccncc3C12c1ccc(Cl)cc1 (racemic)
Ratio EC50 [16]: 2.4 | CC50 at 120 h [17]: > 19000 nM | EC50 [4]: 96 nM

O=C(c1ccon1)N1CCN2C(=O)c3ccncc3C12c1ccc(Cl)cc1 (racemic)
Ratio EC50 [16]: 11 | CC50 at 120 h [17]: > 20000 nM | EC50 [4]: 180 nM

Cc1cc(C(=O)N2CCN3C(=O)c4ccncc4C32c2ccc(Cl)cc2)c(C)o1 (racemic)
Ratio EC50 [16]: 14 | CC50 at 120 h [17]: > 18000 nM | EC50 [4]: 120 nM

Cc1oc(-c2ccccc2)cc1C(=O)N1CCN2C(=O)c3ccncc3C21c1ccc(Cl)cc1 (racemic)
CC50 at 120 h [17]: > 15000 nM | EC50 [4]: 1600 nM

O=C(c1cccs1)N1CCN2C(=O)c3ccncc3C12c1ccc(Cl)cc1 (racemic)
Ratio EC50 [16]: 12 | CC50 at 120 h [17]: > 18000 nM | EC50 [4]: 130 nM

O=C(c1ccsc1)N1CCN2C(=O)c3ccncc3C12c1ccc(Cl)cc1 (racemic)
Ratio EC50 [16]: 27 | CC50 at 120 h [17]: > 18000 nM | EC50 [4]: 170 nM

O=C(c1cscn1)N1CCN2C(=O)c3ccncc3C12c1ccc(Cl)cc1 (racemic)
Ratio EC50 [16]: 16 | CC50 at 120 h [17]: > 18000 nM | EC50 [4]: 180 nM

Cc1nc(C(=O)N2CCN3C(=O)c4ccncc4C23c2ccc(Cl)cc2)cs1 (racemic)
Ratio EC50 [16]: 5.7 | CC50 at 120 h [17]: > 18000 nM | EC50 [4]: 73 nM

O=C(c1csc(-c2cccs2)n1)N1CCN2C(=O)c3ccncc3C12c1ccc(Cl)cc1 (racemic)
Ratio EC50 [16]: 16 | CC50 at 120 h [17]: > 15000 nM | EC50 [4]: 27 nM

O=C(c1csc(-c2cccnc2)n1)N1CCN2C(=O)c3ccncc3C12c1ccc(Cl)cc1 (racemic)
Ratio EC50 [16]: 10 | CC50 at 120 h [17]: > 15000 nM | EC50 [4]: 25 nM

O=C(c1csc(-c2ccncc2)n1)N1CCN2C(=O)c3ccncc3C12c1ccc(Cl)cc1 (racemic)
CC50 at 120 h [17]: > 15000 nM | EC50 [4]: 2300 nM

Cn1cnc(C(=O)N2CCN3C(=O)c4ccncc4C23c2ccc(Cl)cc2)c1 (racemic)
CC50 at 120 h [17]: > 20000 nM | EC50 [4]: 750 nM

Cn1cncc1C(=O)N1CCN2C(=O)c3ccncc3C21c1ccc(Cl)cc1 (racemic)
CC50 at 120 h [17]: > 20000 nM | EC50 [4]: 730 nM

Cn1cccc1C(=O)N1CCN2C(=O)c3ccncc3C21c1ccc(Cl)cc1 (racemic)
Ratio EC50 [16]: 91 | CC50 at 120 h [17]: > 20000 nM | EC50 [4]: 20 nM

O=C(c1cccc(Cl)n1)N1CCN2C(=O)c3ccncc3C12c1ccc(Cl)cc1 (racemic)
Ratio EC50 [16]: 27 | CC50 at 120 h [17]: > 17000 nM | EC50 [4]: 110 nM

O=C(c1ccccn1)N1CCN2C(=O)c3ccncc3C12c1ccc(Cl)cc1 (racemic)
CC50 at 120 h [17]: > 19000 nM | EC50 [4]: 770 nM

O=C(c1ccc2ccccc2n1)N1CCN2C(=O)c3ccncc3C12c1ccc(Cl)cc1 (racemic)
CC50 at 120 h [17]: > 17000 nM | EC50 [4]: 8500 nM

O=C(c1cccnc1)N1CCN2C(=O)c3ccncc3C12c1ccc(Cl)cc1 (racemic)
Ratio EC50 [16]: 2.8 | CC50 at 120 h [17]: > 51000 nM | EC50 [4]: 210 nM

O=C(c1ccc(F)nc1)N1CCN2C(=O)c3ccncc3C12c1ccc(Cl)cc1 (racemic)
Drug metabolism (Plasma [18]): metabolite_detected | Drug metabolism (Plasma [19]): metabolite_detected | Drug metabolism [20]: metabolite_detected | Ratio EC50 [16]: 1.8 | CC50 at 120 h [17]: > 48000 nM | EC50 [4]: 93 nM | Drug metabolism [21]: metabolite_detected
